# Screens: PubChem BioAssay, Johns Hopkins Ion Channel Center
# TRPC6 inh: mouse TRPC6 channel inhibitors, primary screen, cell-based, HEK293, membrane potential dye | B-score at 10 µM | AID 2553, 2010 | 1.1% of 310,000 active | ACh-evoked depolarization; stronger effect = lower value;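 active = B-score under library mean minus 3 SD, initial fluorescence not abnormally high, positive integrated signal ratio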;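 note: B-score derived from integrated fluorescence ratio over the kinetic read; more negative B-score means stronger inhibition of depolarization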
# TRPC4 block: inhibitors of mouse TRPC4 channel, primary screen, Fluo4 calcium, HEK293 TRPC4beta/mu-opioid cells; DAMGO-evoked Fluo4 calcium flux; stronger effect = lower value; B-score at 10 µM; Short transient receptor potential channel 4 (Mus musculus), Q9QUQ5; 0.39% of 300,000 active;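 active = B-score over 3 SD under the library average, no early fluorescence shift, positive overall ratio signal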
#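 material = TRPC4beta/mu-opioid receptor HEK293 cell line | probe or stimulus = sequential submaximal and maximal DAMGO stimulation | compound dosing = one concentration per compound | measured by = Fluo4 Ca2+ flux fluorescence | evaluation = integrated fluorescence ratio relative to baseline, converted to per-well B score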
# TRPC6 act: mouse TRPC6 channel activators, primary screen, cell-based, HEK293, membrane potential dye; Short transient receptor potential channel 6 (Mus musculus), Q61143; HEK293-TRPC6 membrane potential dye fluorescence; stronger effect = higher value; B-score at 10 µM; 0.13% of 310,000 active; AID 2550, 2010;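 active = B-score of the integrated fluorescence ratio above library mean plus 3 SD, and starting fluorescence ratio within library mean plus 5 SD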;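 note: higher score means more depolarization so channel activation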
# TRPC4 act: activators of mouse TRPC4 channel, primary screen, Fluo4 calcium, HEK293 TRPC4beta/mu-opioid cells | 0.49% of 310,000 active | Fluo4 calcium fluorescence; stronger effect = higher value | AID 2237, 2010 | B-score at 10 µM;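 active = B-score above 5 SD of library B-scores, and initial fluorescence ratio not above library mean plus 5 SD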;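 note: positive B-score marks a calcium rise read as TRPC4 activation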
#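 Material: TRPC4beta and mu-opioid receptor HEK293 stable cells | Incubation: 45 min room-temperature Fluo4 loading, 110 s read | Detection: Kinetic Fluo4 calcium fluorescence | Measure: Integrated baseline-normalised fluorescence ratio, converted to per-well B score | Benchmarks: Low control buffer alone, high control maximal DAMGO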
# TRPC4 potent: positive allosteric modulators of TRPC4, primary screen, cell-based, mouse TRPC4beta, HEK293 mu-opioid, Fluo-4 calcium | Short transient receptor potential channel 4 (Mus musculus), Q9QUQ5 | DAMGO EC20, Fluo-4 Ca2+ flux; stronger effect = higher value | 0.42% of 310,000 active | B-score at 10 µM | AID 2227, 2009;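 active = B-score of calcium response area above 5 SD of library B-scores, with initial fluorescence ratio within 5 SD of library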
# A number is an active result; – = inactive. This is a sample that favours compounds with a hit; in the whole collection about 2.3% have one here.
SMILES,TRPC6 inh,TRPC4 block,TRPC6 act,TRPC4 act,TRPC4 potent
CCCS(=O)(=O)c1c(S(=O)(=O)CCC)c2ccc(C(N)=O)cn2c1C(=O)c1ccc(OC)cc1,–,–,–,–,20
CCN(CC)S(=O)(=O)c1ccc(N2CCCCC2)c(NC(=O)C2CCN(C(=O)c3ccc(F)cc3)CC2)c1,–,–,–,–,–
Cc1ccc(N(C)S(=O)(=O)c2c(C)noc2/C=C/N(C)C)cc1,–,–,–,–,–
Cc1cc(C)c2nc(NC(=O)[C@@H](NC(=O)c3cccc(S(=O)(=O)N4CCOCC4)c3)C(C)C)sc2c1,–,–,–,–,–
CC1CC(C)CN(C(=O)COC(=O)CNC(=O)C23CC4CC(CC(C4)C2)C3)C1 (centres undefined),–,–,–,–,–
Cc1cccc(-c2sc(Nc3ccccc3)n[n+]2-c2ccc(F)cc2)c1,–,–,–,–,–
Cc1onc(-c2c(Cl)cccc2Cl)c1C(=O)ONC(=O)c1ccccc1,–,–,–,–,–
COc1ccc(Sc2nc(-c3ccccc3)ncc2C(=O)O)cc1,–,-7,–,–,–
COc1ccc(Br)cc1S(=O)(=O)Nc1ncn[nH]1,–,–,–,–,–
CCCN(CCC)CCCNC(=O)c1cc2c(=O)[nH]c3ccccc3c2s1,–,–,–,80,–
O=C(CN1CC[n+]2c(-c3cccs3)csc21)c1ccc(Br)cc1,-5.01,–,–,–,–
O=[N+]([O-])c1ccc(SCCc2ccncc2)cc1,–,–,–,–,–
COc1ccc(C(CNC(=O)C2CCN(S(=O)(=O)c3ccc(F)cc3)CC2)N(C)C)cc1 (centres undefined),–,–,–,137,–
COCCCn1c(SCC(=O)c2ccccc2)nc2ccccc2c1=O,–,–,–,–,–
CCN1CCN(CCC(=O)Nc2ccccc2OC)CC1,–,–,–,–,19
COc1ccc(NC2=Nc3cccc4cccc2c34)cc1OC,–,–,–,–,–
CC1CCN(CCc2nc3cc(NS(=O)(=O)c4ccccc4)ccc3n2C)CC1,–,–,–,–,–
CCC(c1nnnn1C(C)(C)C)N(Cc1ccco1)Cc1cc2cccc(C)c2[nH]c1=O (centres undefined),–,–,–,–,–
S=c1[nH]nc(-c2ccncc2)n1/N=C/C(Cl)=C\c1ccccc1,–,–,–,–,12
CCOC(=O)c1cnc2c(Cl)c(Cl)ccc2c1NCCN1CCOCC1,–,–,–,–,–
COc1ccc(NC(=O)CN(c2ccc(OC)c(Cl)c2)S(=O)(=O)c2ccccc2)c(OC)c1,–,–,–,–,–
CCC1(c2ccccc2)NC(=O)N(CC(=O)NC2(C#N)CCCCC2)C1=O (centres undefined),–,–,–,–,–
S=C(NCCc1ccccc1)NCC(c1ccco1)N1CCCCC1 (centres undefined),–,–,–,60,–
CCN(CC)CCn1c(=N)n(CCO)c2ccccc21,–,–,–,–,–
COCCn1c(SCc2ccccc2F)nc2ccccc2c1=O,–,-6,–,–,–
SMILES,TRPC6 inh,TRPC4 block,TRPC6 act,TRPC4 act,TRPC4 potent
CC(=O)CSc1nnc(-c2ccco2)n1-c1ccccc1,–,–,–,–,–
CC1CCN(CCc2nc3cc(NS(=O)(=O)c4ccc(F)cc4)ccc3n2C)CC1,–,–,–,–,15
COc1cc(C(=O)NC(=S)Nc2ccc(Cl)cn2)cc(OC)c1OC,–,–,–,–,–
Cc1ccc2nc(N(CCCN(C)C)C(=O)c3ccc(S(=O)(=O)N4CCc5ccccc5C4)cc3)sc2c1,–,–,–,129,–
COCCN1CCN(c2c(C)c(C)nc3cc(-c4cccc(OC)c4)nn23)CC1,–,–,–,48,–
COc1cccc(OC)c1C(=O)Nc1ccc(S(=O)(=O)N2CCCCC2)cc1,–,–,–,–,–
O=C(Nc1ccc(Cl)c([N+](=O)[O-])c1)c1cnccn1,–,–,–,–,21
COc1ccc(C(O)(C2CCCCC2)C(CN2CCOCC2)c2ccccc2)cc1 (centres undefined),–,–,–,–,14
CCc1ccc(OCc2ccc(C(=O)NCc3ccccn3)o2)cc1,–,–,–,–,25
O=C(COc1ccccc1F)N1CCN(S(=O)(=O)/C=C/c2ccccc2)CC1,–,–,–,–,–
CCOc1ccc(C(=O)Nc2cccc3ncccc23)cc1Cl,–,–,–,–,–
O=C(CS(=O)(=O)Nc1ccc(F)cc1Cl)Nc1ccc(F)cc1Cl,–,–,–,–,–
COc1ccc([N+](=O)[O-])cc1NCc1ccco1,–,-6,–,–,–
Cc1ccc2nc(N(CCCN(C)C)C(=O)c3ccc(S(=O)(=O)N(C)C)cc3)sc2c1,–,–,–,–,–
COc1ccc(/C=C2\SC(=S)N(C(Cc3ccccc3)C(=O)O)C2=O)cc1 (centres undefined),–,-8,–,–,–
O=C(O)c1ccc(N/N=C/c2ccc(-c3cccc(Cl)c3)o2)cc1,–,-6,–,–,–
O=C(CSC1=NS(=O)(=O)c2ccccc2N1)NCc1ccc(F)cc1,–,–,–,–,–
CC(=O)c1cnc(Nc2nc(C)c3ccccc3n2)nc1C,–,–,–,–,–
O=C(Nc1ccc2c(c1)C(=O)NC2=O)c1cccc(C(F)(F)F)c1,–,–,–,–,–
O=C(OCCN1CCN(C2=NS(=O)(=O)c3ccccc32)CC1)c1ccccc1F,–,–,–,–,–
Cc1cc(Oc2ccc(-c3ccccc3)cc2)nc(N2CCOCC2)n1,–,–,–,–,–
CCOC(=O)c1ccc(NC(=S)N2CCSC2c2ccc(Cl)cc2)cc1 (centres undefined),–,–,–,–,20
Cc1sc2ncnc(SCC(=O)N(C)C3CCS(=O)(=O)C3)c2c1C (centres undefined),–,–,–,–,34
COc1ccccc1C(=O)COC(=O)c1nc(Cl)ccc1Cl,–,–,–,–,–
CCOc1ncccc1C(=O)NCC(c1ccccc1)N(C)C (centres undefined),–,–,–,126,–
Cc1cccc(OCC(=O)Nc2cc(S(=O)(=O)N3CCCCC3)ccc2N2CCN(C)CC2)c1,–,–,–,–,11
O=C(Nc1ccc(Cl)c(Cl)c1)c1ccc(Cl)c(Cl)c1,–,–,–,–,–
COc1cccc(CNc2ccc([N+](=O)[O-])cc2C)c1,–,–,–,–,–
